Measurements: ChEMBL document CHEMBL1124517, “Nucleosides of azathioprine and thiamiprine as antiarthritics” (J Med Chem, 1989)

How the values were obtained:
Rattus norvegicus [1] = species on record: Rattus norvegicus; experiment: Compound was tested for lethal dose at day 16 against rat; format: ADME, organism-based; details: in vivo
Procedure, shortened: (§1)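 Female Lewis rats (starting weight 190 ± 10 g) with adjuvant-induced arthritis. Compound was milled into rodent chow and given in the diet (mg/kg/day) from the day of adjuvant injection for 14 days. Weight change and deaths were scored on day 16. The highest nontoxic dose was the highest dose without significant weight loss. LD50 was the dietary dose killing 50% by day 16. Some values are approximate, from two dose levels.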

Rattus norvegicus [2] = species on record: Rattus norvegicus; experiment: Compound was tested for dose at which there was no significant weight loss in rat at day 16; format: functional; procedure, shortened: as §1
Rattus norvegicus [3] = species on record: Rattus norvegicus; experiment: Antiarthritic activity in rat determined by adjuvant arthritis assay in rat; format: functional
Procedure, shortened: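 Female Lewis rats, starting weight 190 ± 10 g, adjuvant-induced arthritis. Compound milled into rodent diet, dosed as mg/kg/day in diet from the day of adjuvant injection for 14 days. Arthritic score and weight change assessed on day 16. ED50 is the dose giving a 50% reduction in arthritic score relative to untreated animals.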

Row | Structure (SMILES) | LD50 (Rattus norvegicus [1]) | Highest nontoxic dose (Rattus norvegicus [2]) | ED50 (Rattus norvegicus [3])
1 | Cn1cnc([N+](=O)[O-])c1Sc1nc(N)nc2c1ncn2[C@H]1C[C@H](O)[C@@H](CO)O1 | 100 mg kg-1 (day in diet)-1 | 50 mg kg-1 (day in diet)-1 | 38 mg kg-1 (day in diet)-1
2 | Cn1cnc([N+](=O)[O-])c1Sc1ncnc2c1ncn2[C@@H]1O[C@H](CO)[C@@H](O)[C@H]1O | 200 mg kg-1 (day in diet)-1 | 180 mg kg-1 (day in diet)-1 | 68 mg kg-1 (day in diet)-1
3 | Cn1cnc([N+](=O)[O-])c1Sc1ncnc2c1ncn2[C@H]1C[C@H](O)[C@@H](CO)O1 | > 270 mg kg-1 (day in diet)-1 | 100 mg kg-1 (day in diet)-1 | 64 mg kg-1 (day in diet)-1
4 | Cn1cnc([N+](=O)[O-])c1Sc1nc(N)nc2c1ncn2[C@@H]1O[C@H](CO)[C@@H](O)[C@H]1O | 50 mg kg-1 (day in diet)-1 | 50 mg kg-1 (day in diet)-1 | 36 mg kg-1 (day in diet)-1
5 | Cn1cnc([N+](=O)[O-])c1Sc1ncnc2nc[nH]c12 [AZATHIOPRINE] | 150 mg kg-1 (day in diet)-1 | 48 mg kg-1 (day in diet)-1 | 21 mg kg-1 (day in diet)-1
6 | Sc1ncnc2nc[nH]c12 [MERCAPTOPURINE ANHYDROUS] | 25 mg kg-1 (day in diet)-1 | 20 mg kg-1 (day in diet)-1 | 20 mg kg-1 (day in diet)-1
7 | Cn1cnc([N+](=O)[O-])c1Sc1nc(N)nc2[nH]cnc12 [THIAMIPRINE] | 60 mg kg-1 (day in diet)-1 | 30 mg kg-1 (day in diet)-1 | 19 mg kg-1 (day in diet)-1
8 | Nc1nc2nc[nH]c2c(=S)[nH]1 [THIOGUANINE] | 20 mg kg-1 (day in diet)-1 | 10 mg kg-1 (day in diet)-1 | 10 mg kg-1 (day in diet)-1
